Laboratory results taken from paper PMC3880594 (Journal of medicinal chemistry, 2013).

Columns and labels:
[1] = tested on: MCF-7 (ER-positive) breast cancer cells; assay: MTT antiproliferation assay, MCF-7; type: cell-based, human; settings: MCF-7 and MDA-MB-231 cells
How it was run: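 Human breast cancer lines MCF-7 (ER-positive) and MDA-MB-231 (triple-negative) were used, with oridonin tested alongside. MTT antiproliferation read-out: after the MTT step, solution replaced by DMSO, OD at 550 nm after 10 min. Each concentration in quadruplicate wells. IC50 by curve fitting. Mean ± SE of three independent experiments.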

MDA-MB-231 cells [2] = assay: Colony formation assay; type: cell-based, human; settings: 0.625-10 μM, two weeks
How it was run: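 MDA-MB-231 cells seeded at 800 cells/well in regular medium; after 24 h, test compound (0.625, 1.25, 2.5, 5 or 10 μM) or DMSO vehicle added. Drug-containing medium renewed every 72 h for two weeks. Wells stained with 0.01% crystal violet for 10 min, PBS-washed and dried, then whole-well density quantified digitally. Triplicate; one-way ANOVA, SD shown.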

[3] = tested on: Bcl-2, Bax, NF-κB (p65), PARP, caspase-3 in MDA-MB-231 cells; assay: Western blot of apoptosis related proteins; type: cell-based, human; settings: 48 h; 10 and 19 at 2.5-10 μM, 1 at 10-30 μM
How it was run: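 MDA-MB-231 cells exposed to test compound or DMSO for 48 h, then lysed; protein measured by Bradford against BSA. 30 μg per lane resolved by SDS-PAGE and blotted to PVDF, blocked in 5% non-fat milk. Primary antibodies overnight: Bcl-2 1:200, Bax 1:1000, PARP 1:10000, NF-κB 1:2000, caspase-3 1:1000, β-actin 1:20000. Secondary antibody applied, then ECL detection.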

MDA-MB-231 cells [4] = assay: Cell apoptosis assay; type: cell-based, human; settings: MDA-MB-231 cells, 1.0, 5.0, 10 μM, 24 h
[5] = tested on: MCF-7/ADR cells (adriamycin-resistant MCF-7 clone); assay: Growth inhibition of drug-resistant breast cancer cells; type: cell-based, human; settings: concentrations from 1 μM to 10 μM, 48 h
[6] = tested on: MDA-MB-231, a TNBC cell line; settings: same dose range effective for MCF-7 cells; ref 9a; cited from earlier work
[7] = tested on: HMEC (human normal mammary epithelial cells); assay: Growth inhibition of normal human mammary epithelial cells; type: cell-based; settings: 10 μM, 24 h; p < 0.05
[8] = tested on: MDA-MB-231 xenograft tumors; assay: MDA-MB-231 xenograft tumor model; type: in vivo; settings: 5 mg/kg i.p., nude mice

For `C=C1C(=O)[C@@]23C(=O)[C@@H](O)[C@@H]4C(C)(C)[C@@H]5OC[C@]4(C(=O)/C5=C/OC)[C@@H]2CC[C@@H]1[C@H]3O` [Compound 13, (3S,4aR,5S,6aR,9S,11aS,11bS,14R,E)-5,14-dihydroxy-2-(methoxymethylene)-4,4-dimethyl-8-methyleneoctahydro-1H-3,11b-(epoxymethano)-6a,9-methanocyclohepta[a]naphthalene-1,6,7(2H,8H)-trione], the “antiproliferative activities (in words)” value [1] was “no obvious antiproliferative activities”.
In the case of `C=C1C(=O)[C@@]23[C@@H]4OC(C)(C)O[C@]25OC[C@]2(C(=O)C(C=O)=CC(C)(C)[C@H]2[C@@H]5O)[C@@H]3CC[C@@H]14` [Compound 10, (3S,3aR,3a^1R,6aR,7S,7aR,11aS,11bS)-7-hydroxy-5,5,8,8-tetramethyl-15-methylene-11,14-dioxo-2,3,3a,7,7a,8,11,11b-octahydro-1H-6a,11a-(epoxymethano)-3,3a^1-ethanophenanthro[1,10-de][1,3]dioxine-10-carbaldehyde], the “inhibition of colony formation” value (MDA-MB-231 cells [2]) is reported as “inhibit the colony formation”, the Bax protein level [3] is reported as “up-regulation” and the Bcl-2 protein level [3] is reported as “down-regulation”. The “NF-κB (p65) protein expression” value [3] was “significant decrease”, the “PARP cleavage (116 kDa to 25 kDa)” value [3] was “triggered PARP cleavage” and the caspase-3 activation [3] was “activated caspase-3 in a dose-dependent manner”. For the same molecule, the induction of apoptosis (MDA-MB-231 cells [4]) was “significant effects to induce apoptosis of MDA-MB-231 cells in a dose-dependent manner”.
With `C=C1C(=O)[C@]23[C@H](O)[C@H]1CC[C@H]2[C@@]12CO[C@]3(O)[C@@H](O)[C@@H]1C(C)(C)CC[C@@H]2O` [Compound 1, Oridonin, reference compound] the Bax protein level [3] was “up-regulation”, the Bcl-2 protein level [3] was “down-regulation” and the “NF-κB (p65) protein expression” value [3] was “down-regulation”. The “PARP cleavage (116 kDa to 25 kDa)” value [3] was “up-regulation of Bax and cleaved PARP”, the caspase-3 activation [3] was “did not activate caspase-3 cleavage” and the “growth inhibitory activity on MCF-7/ADR cells” value [5] was “no growth inhibitory activity”. For the same molecule, the “growth of MDA-MB-231” value [6] was “failed to reduce the growth”.
In the case of `C=C1C(=O)[C@@]23[C@@H]4OC(C)(C)O[C@]25OC[C@]2(C=CC(=O)C(C)(C)[C@H]2[C@@H]5O)[C@@H]3CC[C@@H]14` [Compound 19, (3S,3aR,3a^1R,6aR,7S,7aS,11aR,11bS)-7-hydroxy-5,5,8,8-tetramethyl-15-methylene-3,3a,7,7a,8,11b-hexahydro-1H-6a,11a-(epoxymethano)-3,3a^1-ethanophenanthro[1,10-de][1,3]dioxine-9,14(2H)-dione], the “inhibition of colony formation” value (MDA-MB-231 cells [2]) is reported as “significantly blocked the colony formation of MDA-MB-231 cells at a submicromolar concentration”, the “toxicity to HMEC compared with oridonin” value [7] is reported as “lower toxicity at 10 μM than oridonin” and the Bax protein level [3] is reported as “up-regulation”. The Bcl-2 protein level [3] was “down-regulation”, the “NF-κB (p65) protein expression” value [3] was “significant decrease” and the “PARP cleavage (116 kDa to 25 kDa)” value [3] was “triggered PARP cleavage”. The caspase-3 activation [3] was “activated caspase-3 in a dose-dependent manner”, the “tolerability / body weight” value [8] was “no significant loss of body weight” and the induction of apoptosis (MDA-MB-231 cells [4]) was “significant effects to induce apoptosis of MDA-MB-231 cells in a dose-dependent manner”.
For `C=C1C(=O)[C@@]23C(=O)[C@@H](O)[C@@H]4C(C)(C)[C@@H]5OC[C@]4(C(=O)/C5=C\O)[C@@H]2CC[C@@H]1[C@H]3O` [Compound 14, (3S,4aR,5S,6aR,9S,11aS,11bS,14R,Z)-5,14-dihydroxy-2-(hydroxymethylene)-4,4-dimethyl-8-methyleneoctahydro-1H-3,11b-(epoxymethano)-6a,9-methanocyclohepta[a]naphthalene-1,6,7(2H,8H)-trione], the “antiproliferative activities (in words)” value [1] was “no obvious antiproliferative activities”.
